{"source": "ChEMBL document CHEMBL4480456", "about": "“Potentially Cardiotoxic Diterpenoid Alkaloids from the Roots of Aconitum carmichaelii” (J Nat Prod, 2019)", "key": {"H9c2 [1]": {"test_system": "H9c2", "experiment": "Cytotoxicity against rat H9c2 cells assessed as reduction in cell viability after 24 hrs by MTT assay", "format": "cell-based", "details": "H9c2, 24 h", "outline": "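H9c2 cells cultured in DMEM with 10% FBS, penicillin/streptomycin/glutamine at 37 °C, 5% CO2. Seeded 1 × 10^5 cells/well, grown 24 h, then exposed to compounds for 24 h. The compounds came from 80 mM DMSO stocks diluted in complete medium to a series of concentrations. MTT added for 4 h, formazan dissolved in DMSO, OD read at 490 nm. Inhibition % taken against a cell-free medium blank. At least three experiments.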"}, "H9c2 [2]": {"test_system": "H9c2", "experiment": "Increase in intracellular calcium levels in rat H9c2 after 30 to 430 secs by FLIPR assay", "format": "ADME, cell-based", "outline": "(§1)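 H9c2 cells seeded at 1 × 10^5 cells/well and grown to confluency. Medium replaced by HBSS with 20 mM HEPES, then loaded with calcium-sensitive dye (Calcium 6 kit) for 2 h at 37 °C. Compounds freshly prepared in HBSS/HEPES were added and fluorescence was read on FLIPR. ΔF/F0 taken as peak amplitude change over initial intensity. Means ± SD, three independent experiments.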"}, "H9c2 [3]": {"test_system": "H9c2", "experiment": "Disruption of mitochondrial membrane potential in rat H9c2 cells at 40 uM after 24 hrs by rhodamine 123 staining-based assay", "format": "ADME, cell-based", "details": "h9c2, 24 h", "outline": "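H9c2 cells in imaging plates exposed 24 h, PBS-washed and stained 30 min with rhodamine 123. Then fixed in 4% paraformaldehyde 15 min and counterstained with DAPI 20 min. Rh123 intensity quantified by high-content imaging on In Cell Analyzer 6000. Means ± SD, three independent experiments.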"}, "H9c2 [4]": {"test_system": "H9c2", "experiment": "Induction of apoptosis in rat H9c2 cells at 40 uM after 24 hrs by DAPI/annexin V-FITC/PI double staining-based assay", "format": "cell-based", "details": "h9c2, 24 h", "outline": "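H9c2 cells in imaging plates exposed 24 h, PBS-washed, stained 30 min with annexin V-FITC and PI. Then fixed in 4% paraformaldehyde 15 min and DAPI-labelled 20 min. High-content imaging on In Cell Analyzer 6000 quantified nuclear size and annexin V-FITC and PI intensities. Means ± SD, three independent experiments.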"}, "H9c2 [5]": {"test_system": "H9c2", "experiment": "Induction of membrane potential in rat H9c2 cells after 50 to 650 secs by FLIPR assay", "format": "cell-based", "outline": "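H9c2 cells seeded at 1 × 10^5 cells/well and grown to confluency. Switched to HBSS with 20 mM HEPES and loaded with blue membrane-potential dye for 30 min at 37 °C. Compounds freshly prepared in HBSS/HEPES were added and fluorescence was read on FLIPR. ΔF/F0 taken as peak change over initial intensity. Means ± SD, three independent experiments.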"}, "H9c2 [6]": {"test_system": "H9c2", "experiment": "Increase in intracellular calcium levels in rat H9c2 at 80 uM after 30 to 430 secs by FLIPR assay", "format": "ADME, cell-based", "details": "h9c2, 80 µM", "outline": "as §1"}}}
{"smiles": "CCN1C[C@]2(COC)[C@H](O)C[C@H](OC)[C@]34[C@@H]1[C@H]([C@H](OC)[C@H]23)[C@]1(OC(=O)c2ccccc2)[C@H]2[C@@H](OC(=O)c3ccccc3)[C@](O)(C[C@]24O)[C@@H](OC)[C@@H]1O", "values": [{"measurement": "IC50", "setting": "H9c2 [1]", "result": "> 100", "unit": "µM"}]}
{"smiles": "COC[C@]12CN(C)[C@H]3[C@@H]4[C@H](OC)[C@H]1[C@@]3([C@@H](OC)C[C@H]2O)[C@@H]1C[C@@]2(O)[C@H](OC(=O)c3ccccc3)[C@@H]1[C@]4(OC(=O)c1ccccc1)[C@@H](O)[C@@H]2OC", "values": [{"measurement": "IC50", "setting": "H9c2 [1]", "result": 12.9, "unit": "µM"}]}
{"smiles": "COC[C@]12CN(C)[C@H]3[C@@H]4[C@H](OC)[C@H]1[C@@]3([C@@H](OC)C[C@H]2O)[C@@H]1C[C@@]2(O)[C@H](OC(=O)c3ccccc3)[C@@H]1[C@]4(OC(C)=O)[C@@H](O)[C@@H]2OC", "values": [{"measurement": "Activity", "setting": "H9c2 [2]", "result": "Toxic"}, {"measurement": "Activity", "setting": "H9c2 [3]", "result": "Toxic"}, {"measurement": "Activity", "setting": "H9c2 [4]", "result": "Non-Toxic"}]}
{"smiles": "CCN1C[C@]2(COC)CC[C@H](OC)[C@@]34[C@@H]5C[C@@]6(O)[C@H](OC(=O)c7ccccc7)[C@@H]5[C@](OC)([C@@H](O)[C@@H]6OC)[C@@H](C[C@H]23)[C@H]14", "values": [{"measurement": "IC50", "setting": "H9c2 [1]", "result": "> 100", "unit": "µM"}]}
{"smiles": "COC[C@@]12CC[C@H](OC)[C@@]34[C@@H]5C[C@@]6(O)[C@H](OC(=O)c7ccccc7)[C@@H]5[C@@](OC(C)=O)([C@@H]([C@H](OC)[C@H]13)[C@@H]4N(C)C2)[C@@H](O)[C@@H]6OC", "values": [{"measurement": "Activity", "setting": "H9c2 [2]", "result": "Toxic"}, {"measurement": "Activity", "setting": "H9c2 [3]", "result": "Toxic"}, {"measurement": "Activity", "setting": "H9c2 [4]", "result": "Non-Toxic"}]}
{"smiles": "C=C1[C@@H](O)[C@@]23C[C@H]4[C@@H]5[C@@]6(C)CCC[C@@]57[C@@H]2C[C@@H]1[C@H](OC(C)=O)[C@@H]3[C@H]7N4[C@H]6O", "values": [{"measurement": "IC50", "setting": "H9c2 [1]", "result": "> 100", "unit": "µM"}]}
{"smiles": "COC[C@@]12CC[C@H](OC)[C@@]34[C@@H]5C[C@@]6(O)[C@H](OC(=O)c7ccccc7)[C@@H]5[C@@](OC(=O)c5ccccc5)([C@@H]([C@H](OC)[C@H]13)[C@@H]4N(C)C2)[C@@H](O)[C@@H]6OC", "values": [{"measurement": "IC50", "setting": "H9c2 [1]", "result": 44.3, "unit": "µM"}]}
{"smiles": "C=C1[C@@H](O)[C@@]23C[C@H]4[C@@H]5[C@@]6(C)CCC[C@@]57[C@@H]2C[C@@H]1[C@H](O)[C@@H]3[C@H]7N4[C@H]6O", "values": [{"measurement": "IC50", "setting": "H9c2 [1]", "result": "> 100", "unit": "µM"}]}
{"smiles": "CCCCO[C@]12[C@H]3[C@@H](OC(=O)c4ccccc4)[C@](O)(C[C@H]3[C@@]34[C@@H](OC)C[C@@H](O)[C@@]5(COC)CN(CC)[C@H]3[C@@H]1[C@H](OC)[C@H]54)[C@@H](OC)[C@@H]2O", "values": [{"measurement": "Activity", "setting": "H9c2 [5]", "result": "Dose-dependent effect"}, {"measurement": "Activity", "setting": "H9c2 [6]", "result": "Toxic"}, {"measurement": "IC50", "setting": "H9c2 [1]", "result": 21.2, "unit": "µM"}]}
{"smiles": "CCN1C[C@]2(COC)CC[C@H](OC)[C@@]34[C@@H]5C[C@@]6(O)[C@H](OC(=O)c7ccccc7)[C@@H]5[C@@](OC)([C@@H]([C@H](OC)[C@H]23)[C@H]14)[C@@H](O)[C@@H]6OC", "values": [{"measurement": "IC50", "setting": "H9c2 [1]", "result": 95.6, "unit": "µM"}]}
{"smiles": "CCN1C[C@]2(COC)CC[C@H](OC)[C@@]34[C@@H]5C[C@@H]6[C@@H](OC)[C@H](O)[C@@](OC)([C@H]5[C@H]6OC(=O)c5ccccc5)[C@@H](C[C@H]23)[C@H]14", "values": [{"measurement": "IC50", "setting": "H9c2 [1]", "result": "> 100", "unit": "µM"}]}
{"smiles": "CCCCO[C@]12[C@H]3[C@@H](OC(=O)c4ccccc4)[C@](O)(C[C@H]3[C@@]34[C@@H](OC)C[C@@H](O)[C@@]5(COC)CN(C)[C@H]3[C@@H]1[C@H](OC)[C@H]54)[C@@H](OC)[C@@H]2O", "values": [{"measurement": "Activity", "setting": "H9c2 [3]", "result": "Toxic"}, {"measurement": "IC50", "setting": "H9c2 [1]", "result": 27, "unit": "µM"}, {"measurement": "Activity", "setting": "H9c2 [4]", "result": "Toxic"}]}
{"smiles": "COC[C@]12CN(C)[C@H]3[C@@H]4[C@H](OC)[C@H]1[C@@]3([C@@H](OC)C[C@H]2O)[C@]1(O)C[C@@]2(O)[C@H](OC(=O)c3ccccc3)[C@@H]1[C@]4(OC(=O)c1ccccc1)[C@@H](O)[C@@H]2OC", "values": [{"measurement": "IC50", "setting": "H9c2 [1]", "result": "> 100", "unit": "µM"}]}
{"smiles": "CCCCO[C@]12[C@H]3[C@@H](OC(=O)c4ccccc4)[C@](O)(C[C@H]3[C@@]34[C@@H](OC)CC[C@@]5(COC)CN(CC)[C@H]3[C@@H]1[C@H](OC)[C@H]54)[C@@H](OC)[C@@H]2O", "values": [{"measurement": "Activity", "setting": "H9c2 [5]", "result": "Dose-dependent effect"}, {"measurement": "Activity", "setting": "H9c2 [6]", "result": "Toxic"}, {"measurement": "Activity", "setting": "H9c2 [3]", "result": "Toxic"}, {"measurement": "IC50", "setting": "H9c2 [1]", "result": 19.2, "unit": "µM"}, {"measurement": "Activity", "setting": "H9c2 [4]", "result": "Toxic"}]}
{"smiles": "CCN1C[C@]2(COC)[C@H](O)C[C@H](OC)[C@@]34[C@@H]5C[C@@]6(O)[C@H](OC(=O)c7ccccc7)[C@@H]5[C@@](OC)([C@@H]([C@H](OC)[C@H]23)[C@H]14)[C@@H](O)[C@@H]6OC", "values": [{"measurement": "IC50", "setting": "H9c2 [1]", "result": 68.4, "unit": "µM"}]}
